Hits are enriched below; roughly 1.7% of the tested compounds scored in any of these assays.
CAL PDZ FP-1 = CAL PDZ (human) peptide binding inhibition. purified CAL PDZ, TMR-peptide fluorescence polarization, 1 h. AID 602252. inhibition, % at 24.9 µM. 300,000 compounds, 0.92% hits. Q9HD26;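 active means mean inhibition of at least 30% with at least half of replicates also reaching 30%; inconclusive means no clear call, values can overlap the other calls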;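 further: 0% = DMSO neutral control and 100% = excess unlabeled competitor peptide PRC23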
ARNT TACC3 PPI = ARNT/TACC3 interaction disruption; AlphaScreen His-ARNT PAS-B/GST-TACC3 binding, luminescence; TACC3 fragment carries E629A point mutation; inhibition, % at 9.99 µM; 390,000 compounds, 0.66% hits; AID 623870;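 active means mean inhibition of replicates at least 50% and at least half of replicates each reaching 50%; inconclusive means half or more replicates reach 50% but mean below 50%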;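 further: 0% = complete ARNT plus TACC3 wells and 100% = ARNT alone without TACC3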
AI-2 QS modul = modulates the Vibrio harveyi AI-2 quorum sensing system. activity change, % at 7.5 µM. 300,000 compounds, 0.4% hits. Vibrio harveyi JMH597 AI-2 luminescence/OD600 ratio, 9 h; hits give low values; strain lacks LuxN and CqsS sensors; 0 = neutral-control median; in the data active means activity change below about -75%, passing the limit was not always enough; inconclusive means no clear call, values can overlap the other calls;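 further: luminescence divided by OD600 gain over 9 h not by final OD600 alone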
Rce1 inh = blocks yeast Ras-converting enzyme; AID 2563; Q03530; calls only; 290,000 compounds, 0.27% hits; yeast membranes, quenched prenylated peptide cleavage fluorescence;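 active means fall in fluorescence gain of 50% or more versus controls, with final raw signal at or below 3038400; inconclusive means same 50% fall but final raw signal above 3038400; inactive means fall in fluorescence gain under 50%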;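 further: plate controls were neutral control wells for no effect and wells lacking membranes for full effect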
Target sequence (Q03530 whole entry, looked up): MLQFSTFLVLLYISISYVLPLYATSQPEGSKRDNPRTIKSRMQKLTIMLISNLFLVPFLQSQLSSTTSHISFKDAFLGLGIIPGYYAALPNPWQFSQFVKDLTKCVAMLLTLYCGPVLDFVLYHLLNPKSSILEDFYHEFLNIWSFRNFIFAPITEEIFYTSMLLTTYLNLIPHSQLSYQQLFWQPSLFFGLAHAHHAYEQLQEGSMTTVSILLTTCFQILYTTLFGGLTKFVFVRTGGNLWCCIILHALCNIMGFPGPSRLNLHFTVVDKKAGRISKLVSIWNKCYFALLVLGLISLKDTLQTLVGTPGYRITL
CAL PDZ FP-2 = human CAL PDZ-peptide interaction inhibition | purified CAL PDZ, TMR-peptide fluorescence polarization, 1 h | inhibition, % at 20 µM | 330,000 compounds, 0.02% hits;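 active means highest replicate inhibition of at least 40%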;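 further: plate controls were DMSO neutral control wells for no effect and unlabeled competitor peptide control wells for full effect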
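Material – purified CerCALP PDZ construct · Detection – FP readout, S and P plane fluorescence · Measure – percent inhibition from loss of millipolarization · Controls – unlabelled peptide for full inhibition, DMSO wells as neutral · Probe or stimulus – TMR-labelled reporter peptide T*-PRC34 bound in PDZ groove · Times – 1 h at RT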
Numbers without * were called inactive; i = inactive; ? = inconclusive; . = no result shown; + = active, no number; ! = a repeat was not active.

SMILES | CAL PDZ FP-1 | ARNT TACC3 PPI | AI-2 QS modul | Rce1 inh | CAL PDZ FP-2
Cc1nnc(Nc2ccccn2)c2ccccc12 | -1 | 33* | 31 | i | 1
O=C(NCCCN1CCOCC1)c1ccc2c(c1)N(Cc1ccccc1)CCS2 | 58* | 6 | 8 | i | -1
Fc1ccc(CN2CCN(C(=S)NCCc3ccccc3)CC2)c(Cl)c1 | 34* | -9 | 12 | i | 0
C[C@H](CO)N1C[C@H](C)[C@H](CN(C)Cc2ccc(Oc3ccccc3)cc2)Oc2ccc(NC(=O)Nc3cccc4ccccc34)cc2CC1=O | 0 | -3 | . | . | 0
C=CCOc1ccc(/C(CC)=N/O)c(OC)c1 | -16 | -21 | 22 | i | 0
COc1ccc(S(=O)(=O)Nc2nccs2)cc1OC | 53* | -6 | 19 | i | -7
CCCCCCCCCCOC(=O)Cn1c(COc2ccccc2)[n+](C)c2ccccc21 | -3 | 5 | 30 | i | -1
CC(=O)Nc1ccc(C(=O)OCc2ccc(Cl)c(Cl)c2)cc1 | -4 | -8 | -85* | i | -1
COc1ccc(CNC(=O)C2CCN(S(=O)(=O)c3cccc4nsnc34)CC2)cc1 | 37* | -7 | 20 | i | -1
COc1cc(-n2nc(C)c3c2OC(N)=C(C#N)C3c2ccccc2)c(Cl)c(Br)c1O (centres undefined) | -6 | 33* | 24 | i | 0
N=c1oc2c3c4c(cc2cc1C(=O)Nc1ccccc1)CCCN4CCC3 | 1 | -3 | 28 | i | -1
CCC(COC)NC(=O)CCc1nnc(Cc2cccc(C(F)(F)F)c2)o1 (centres undefined) | -4 | -5 | 9 | + | 1
COc1ccc(Nc2nnc(-c3ccc(C(N)=O)cc3)c3ccccc23)cc1 | . | 51* | 7 | i | 0
Cc1cc(C)nc(NC(=S)Nc2cccc(F)c2)c1 | 65* | -4 | 22 | i | 0
O=C(NNC1=C(C(=O)C(F)(F)F)CCC1)c1ccccc1Cl | -2 | 1 | 26 | i | 0
Cc1cc(C)c2cc(C#N)c(NCCCNC(=O)CCC(=O)O)nc2c1 | . | -17 | 23 | + | 0
COc1cccc(C(=O)N(C)CC(=O)Nc2cccc3ccccc23)c1 | -4 | -15 | . | . | -2
O=C1NC(c2ccccn2)Nc2sc3c(c21)CCC3 (centres undefined) | -1 | 65* | 20 | i | -1
COC(=O)CCC(=O)OC1(C)C(=O)C=C2C=C(C3CC3)N(CCN3CCOCC3)C=C2C1=O (centres undefined) | -1 | 3 | 21 | i | 0
O=C(CCS(=O)(=O)c1ccc(F)cc1)Nc1nc(-c2ccccn2)cs1 | -4 | 60* | 41 | i | -2
O=C(O)c1ccccc1OCCOc1ccccc1C(=O)O | -3 | 50* | -5 | i | -1
COc1ccccc1-c1c(C)nn2c(N)c(-c3ccccc3)cnc12 | 69* | 11 | 10 | i | .
CSCCC(NC(N)=O)C(=O)NCc1ccccc1Cl (centres undefined) | 38* | -2 | 19 | i | .
CC1CCN(CCC(=O)N/N=C/c2ccc([N+](=O)[O-])cc2)CC1 | 163* | 3 | 20 | i | 1
CCCc1cc(=O)oc2cc(OCC(=O)N3CCC(C(N)=O)CC3)ccc12 | 0 | -17 | 10 | . | 1
SMILES | CAL PDZ FP-1 | ARNT TACC3 PPI | AI-2 QS modul | Rce1 inh | CAL PDZ FP-2
COc1ccc(C2c3ccc(O)cc3Oc3ncn4nc(-c5ccccn5)nc4c32)cc1 (centres undefined) | 7 | 4 | 27 | i | 0
CSc1ccc(CNc2ncc(-c3cccc([N+](=O)[O-])c3)n2C)cc1 | . | 22 | -6 | i | 0
COc1ccc(-c2nc(N)n(C(=O)c3ccco3)n2)cc1 | 77* | -4 | 5 | i | .
CC1(c2ccc(OC(F)F)cc2)NC(=O)N(CC(=O)Nc2ccccc2)C1=O (centres undefined) | -1 | 12 | -91* | i | -2
Cc1ccc(-n2ncc3c(=O)[nH]c(SCC(=O)N4CC(=O)Nc5ccccc54)nc32)cc1 | -1 | -5 | . | . | 0
CCSc1nnc(NC(=O)CSc2nncc(=O)n2N)s1 | 0 | 70* | -42 | i | 0
CS(=O)(=O)c1ccccc1C(=O)Nc1ccc(-c2nc3ccccc3o2)cc1 | -4 | 3 | 34 | i | -5
NCCc1cnc[nH]1 | -2 | 73*! | 16 | i | 0
COc1ccc(O)c(C(=O)c2cc(C#N)c(=O)n(-c3ccc(Cl)cc3)c2)c1 | 39* | 1 | 2 | i | 0
CC(CO)NS(=O)(=O)c1ccc(Br)cc1F (centres undefined) | 40* | -3 | . | . | 1
CCNC(=O)Cn1c(=O)c(=O)n(Cc2ccccc2)c2ccc(Cl)cc21 | -2 | -6 | 14 | i | -1
CSc1ccc(/C=C/C(=O)OCC(=O)NC(C)C)cc1 | -6 | 2 | 19 | + | -1
O=C(NCc1ccccc1)c1nc(S(=O)(=O)Cc2ccccc2)ncc1Cl | + | 5 | -53 | i | 0
NC(=O)Cn1nnc(-c2ccc(C(F)(F)F)cc2)n1 | -4 | -4 | 17 | i | 8
O=C(COC(=O)Cc1ccc(S(=O)(=O)N2CCOCC2)s1)Nc1ccc(F)cc1F | 45* | -7 | . | . | 0
CCC(COC(=O)c1ccccc1)Oc1cc(NCc2ccccc2)c2ncn(C(C)C)c2c1 (centres undefined) | 0 | 17 | . | . | 1
CCOC(=O)c1c(C)[nH]c(C(=O)OCC(=O)Nc2cc(C)c(Cl)cc2OC)c1C | 37* | 4 | 11 | i | 0
Cc1c2ccccc2cc[n+]1CCCS(=O)(=O)[O-] | -2 | . | 21 | i | -2
CCCCOC(=O)c1ccc(OC(=O)c2cccnc2)cc1 | 33* | -8 | -19 | i | 0
Nc1cc(C(=O)c2ccccc2)ccc1[N+](=O)[O-] | 37* | 14 | 23 | i | -2
O=C(Nc1ccccc1Cl)N1CCN(c2ccc3nnc(-c4ccccc4)n3n2)CC1 | 57* | 2 | 5 | i | -5
O=C1CS/C(=N/N=C/c2ccccc2)N1c1ccc(O)cc1 | 79* | 3 | . | . | .
CCOC(=O)C1=C(CC)OC(N)=C(C#N)C1c1ccc(OC)c(OC)c1OC (centres undefined) | . | 15* | -8 | i | -1
O=C(Cn1[nH]c(=O)c2ccccc2c1=O)OCC(=O)N1CCc2ccccc2C1 | . | -4 | 27 | i | -2
CCOc1ccc(NC(=O)c2c(NC(=O)CNCCN3CCOCC3)sc3c2CCC3)cc1 | -2 | 64* | -10 | i | -3
Cc1ccccc1OCc1nc2ccccc2[nH]1 | 41* | 2 | 31 | i | -1
C/C(=N\NC(=O)CCC(=O)N/N=C(\C)c1ccc(C)o1)c1ccc(C)o1 | . | . | 1 | i | .
O=C(Cn1cnc(S(=O)(=O)N2CCCC2)c1)Nc1cccc(Br)c1 | 50* | 1 | 21 | i | -1

Compound activity: PubChem BioAssay, Broad Institute
